Results as given in ChEMBL document CHEMBL4325842, “Design, synthesis, and biological evaluation of novel aminopyrimidinylisoindolines as AXL kinase inhibitors” (Bioorg Med Chem Lett, 2018).
pIC50: −log10 of the molar value.

What was measured:
PANC-1 = assay: Antiproliferative activity against human PANC1 cells after 2 days by spectrophotometric analysis; assay type: functional; settings: PANC-1, 48 h
Focal adhesion kinase 1 = Focal adhesion kinase 1 (Homo sapiens, UniProt Q05397); assay: Inhibition of human FAK at 10 uM using poly[Glu:Tyr] (4:1) as substrate by [gamma-33P]-ATP assay relative to control
In short: (§1)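 Commercial kinase panel screen at a single concentration of 10 μM. % inhibition was calculated as 100 minus % activity.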

[1] = biological target: Insulin receptor (Homo sapiens) (UniProt P06213); assay: Inhibition of human IR at 10 uM using poly[Glu:Tyr] (4:1) as substrate by [gamma-33P]-ATP assay relative to control; in short: as §1
[2] = biological target: Activated CDC42 kinase 1 (Homo sapiens) (UniProt Q07912); assay: Inhibition of human ACK1 at 10 uM using EAIYAAPFAKKK as substrate by [gamma-33P]-ATP assay relative to control; in short: as §1
HeLa = assay: Antiproliferative activity against human HeLa cells after 2 days by spectrophotometric analysis; assay type: functional; settings: 48 h
In short: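 Cells from ATCC were kept in RPMI 1640 with 5% FBS. They were exposed to graded concentrations in DMSO/RPMI for 48 h at 37 C under 5% CO2, then fixed with 50% trichloroacetic acid. Cellular protein was read at 540 nm at time zero and at 48 h, with and without compound. TGI (100% growth inhibition) was taken from the concentration-response curve.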

NOMO-1 = assay: Antiproliferative activity against human NOMO1 cells after 2 days by spectrophotometric analysis; assay type: functional; settings: NOMO-1, 48 h
[3] = biological target: Serine/threonine-protein kinase B-raf (Homo sapiens) (UniProt P15056); assay: Inhibition of human BRAF at 10 uM using MEK1 (K97R) as substrate by [gamma-33P]-ATP assay relative to control; in short: as §1
[4] = biological target: Tyrosine-protein kinase Fyn (Homo sapiens) (UniProt P06241); assay: Inhibition of human FYN at 10 uM using poly[Glu:Tyr] (4:1) as substrate by [gamma-33P]-ATP assay relative to control; in short: as §1
[5] = biological target: T1, Tyrosine-protein kinase receptor UFO (Homo sapiens, UniProt P30530); assay: Inhibition of N-terminal His-tagged recombinant human AXL (473 to end amino acids) expressed by baculovirus in Sf9 cells using axltide substrate and ATP by ADP-Glo luminescence assay
T1 sequence (P30530 whole entry): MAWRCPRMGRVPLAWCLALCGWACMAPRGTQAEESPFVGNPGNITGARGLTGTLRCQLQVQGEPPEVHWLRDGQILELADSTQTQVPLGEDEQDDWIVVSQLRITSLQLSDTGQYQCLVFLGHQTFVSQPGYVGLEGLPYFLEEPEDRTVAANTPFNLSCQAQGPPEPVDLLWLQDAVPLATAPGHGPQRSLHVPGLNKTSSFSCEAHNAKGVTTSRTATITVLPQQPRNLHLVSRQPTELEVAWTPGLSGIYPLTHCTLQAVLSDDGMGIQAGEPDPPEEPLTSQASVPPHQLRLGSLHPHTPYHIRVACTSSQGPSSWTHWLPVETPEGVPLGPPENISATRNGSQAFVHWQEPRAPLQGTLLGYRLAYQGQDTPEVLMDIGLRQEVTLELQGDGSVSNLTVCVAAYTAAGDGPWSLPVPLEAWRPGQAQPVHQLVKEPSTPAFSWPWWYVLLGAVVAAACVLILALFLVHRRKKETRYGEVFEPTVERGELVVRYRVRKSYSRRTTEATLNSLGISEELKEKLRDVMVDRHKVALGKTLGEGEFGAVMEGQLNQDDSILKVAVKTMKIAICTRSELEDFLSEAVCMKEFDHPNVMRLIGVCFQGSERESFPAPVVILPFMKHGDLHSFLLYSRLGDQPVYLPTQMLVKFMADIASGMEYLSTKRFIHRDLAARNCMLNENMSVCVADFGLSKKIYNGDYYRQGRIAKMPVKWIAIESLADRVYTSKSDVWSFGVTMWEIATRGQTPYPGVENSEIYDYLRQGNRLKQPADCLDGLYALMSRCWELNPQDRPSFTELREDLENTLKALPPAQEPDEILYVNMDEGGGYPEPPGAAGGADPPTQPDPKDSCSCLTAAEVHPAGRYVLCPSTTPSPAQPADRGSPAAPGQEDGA

[6] = biological target: Proto-oncogene tyrosine-protein kinase Src (Homo sapiens) (UniProt P12931); assay: Inhibition of human c-SRC at 10 uM using poly[Glu:Tyr] (4:1) as substrate by [gamma-33P]-ATP assay relative to control
In short: (§2)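 Kinase-panel profiling (50 oncogenic kinases) run by an outside contract service. The test compound was tested at a single concentration of 10 μM. Percent inhibition was calculated as 100 minus % remaining activity.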

MV4-11 = assay: Antiproliferative activity against human MV4-11 cells after 2 days by spectrophotometric analysis; assay type: functional; settings: MV4-11, 48 h
[7] = biological target: Tyrosine-protein kinase JAK1 (Homo sapiens) (UniProt P23458); assay: Inhibition of human JAK1 at 10 uM using poly[Glu:Tyr] (4:1) as substrate by [gamma-33P]-ATP assay relative to control; in short: as §1
[8] = biological target: Vascular endothelial growth factor receptor 2 (Homo sapiens) (UniProt P35968); assay: Inhibition of human KDR at 10 uM using poly[Glu:Tyr] (4:1) as substrate by [gamma-33P]-ATP assay relative to control; in short: as §1
[9] = biological target: Tyrosine-protein kinase Mer (Homo sapiens) (UniProt Q12866); assay: Inhibition of human MER at 10 uM using poly[Glu:Tyr] (4:1) as substrate by [gamma-33P]-ATP assay relative to control; in short: as §1
[10] = biological target: Ribosomal protein S6 kinase beta-1 (Homo sapiens) (UniProt P23443); assay: Inhibition of human RPS6KB1 at 10 uM using KKRNRTLTK as substrate by [gamma-33P]-ATP assay relative to control; in short: as §2
[11] = biological target: Serine/threonine-protein kinase Chk1 (Homo sapiens) (UniProt O14757); assay: Inhibition of human CHK1 at 10 uM using KKKVSRSGLYRSPSMPENLNRPR as substrate by [gamma-33P]-ATP assay relative to control; in short: as §1
[12] = biological target: Dual specificity mitogen-activated protein kinase kinase 1 (Homo sapiens) (UniProt Q02750); assay: Inhibition of human MEK1 at 10 uM using ERK2 (K52R) as substrate by [gamma-33P]-ATP assay relative to control; in short: as §1
[13] = biological target: Death-associated protein kinase 1 (Homo sapiens) (UniProt P53355); assay: Inhibition of human DAPK1 at 10 uM using KKLNRTLSFAEPG as substrate by [gamma-33P]-ATP assay relative to control; in short: as §1
HepG2 = assay: Antiproliferative activity against human HepG2 cells after 2 days by spectrophotometric analysis; assay type: functional; settings: HepG2, 48 h
[14] = biological target: Casein kinase I isoform epsilon (Homo sapiens) (UniProt P49674); assay: Inhibition of human CK1 epsilon at 10 uM using KRRRAL[pS]VASLPGL as substrate by [gamma-33P]-ATP assay relative to control; in short: as §1
Chain of Casein kinase I isoform epsilon (Homo sapiens) (P49674 whole entry, looked up, canonical isoform): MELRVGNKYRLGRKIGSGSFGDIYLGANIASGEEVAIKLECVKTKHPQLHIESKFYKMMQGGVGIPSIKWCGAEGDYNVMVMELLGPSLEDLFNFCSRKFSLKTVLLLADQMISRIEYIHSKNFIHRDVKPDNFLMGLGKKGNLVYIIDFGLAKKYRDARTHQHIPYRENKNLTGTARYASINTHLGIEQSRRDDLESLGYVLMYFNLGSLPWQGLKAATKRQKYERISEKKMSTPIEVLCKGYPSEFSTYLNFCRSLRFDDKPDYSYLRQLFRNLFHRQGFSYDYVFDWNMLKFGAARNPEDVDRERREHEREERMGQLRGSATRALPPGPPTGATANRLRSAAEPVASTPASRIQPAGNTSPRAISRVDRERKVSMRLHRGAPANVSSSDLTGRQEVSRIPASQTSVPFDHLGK

Chain of Activated CDC42 kinase 1 (Homo sapiens) (Q07912 whole entry, looked up): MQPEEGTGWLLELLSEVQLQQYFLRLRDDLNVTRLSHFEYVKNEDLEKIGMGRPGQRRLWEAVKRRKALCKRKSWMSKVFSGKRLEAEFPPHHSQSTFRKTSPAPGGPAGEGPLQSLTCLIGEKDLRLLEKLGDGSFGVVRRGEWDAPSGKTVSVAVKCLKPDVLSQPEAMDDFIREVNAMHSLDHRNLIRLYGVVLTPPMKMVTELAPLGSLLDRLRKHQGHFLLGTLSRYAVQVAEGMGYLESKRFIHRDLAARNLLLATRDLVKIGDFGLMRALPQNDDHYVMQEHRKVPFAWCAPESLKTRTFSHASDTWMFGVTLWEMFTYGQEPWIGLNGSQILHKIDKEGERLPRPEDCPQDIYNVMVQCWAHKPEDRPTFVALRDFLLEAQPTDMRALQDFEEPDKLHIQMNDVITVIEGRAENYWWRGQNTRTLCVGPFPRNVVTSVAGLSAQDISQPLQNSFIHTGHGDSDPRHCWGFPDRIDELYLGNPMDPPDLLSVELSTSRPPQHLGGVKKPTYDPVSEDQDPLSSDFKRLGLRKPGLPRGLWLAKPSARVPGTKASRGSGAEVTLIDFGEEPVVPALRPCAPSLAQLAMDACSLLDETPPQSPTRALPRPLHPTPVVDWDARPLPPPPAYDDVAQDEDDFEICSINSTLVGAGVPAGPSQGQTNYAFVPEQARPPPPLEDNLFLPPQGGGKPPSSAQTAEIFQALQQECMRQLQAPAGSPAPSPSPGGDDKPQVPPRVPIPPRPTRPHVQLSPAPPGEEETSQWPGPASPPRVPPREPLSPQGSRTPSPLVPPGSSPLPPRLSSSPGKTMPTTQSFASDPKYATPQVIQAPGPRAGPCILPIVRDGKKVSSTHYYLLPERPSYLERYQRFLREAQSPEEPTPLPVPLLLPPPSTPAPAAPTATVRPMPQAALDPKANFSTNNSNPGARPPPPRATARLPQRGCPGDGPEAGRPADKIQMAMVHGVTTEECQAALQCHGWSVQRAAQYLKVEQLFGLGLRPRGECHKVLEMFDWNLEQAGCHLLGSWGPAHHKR
Chain of Dual specificity mitogen-activated protein kinase kinase 1 (Homo sapiens) (Q02750 whole entry): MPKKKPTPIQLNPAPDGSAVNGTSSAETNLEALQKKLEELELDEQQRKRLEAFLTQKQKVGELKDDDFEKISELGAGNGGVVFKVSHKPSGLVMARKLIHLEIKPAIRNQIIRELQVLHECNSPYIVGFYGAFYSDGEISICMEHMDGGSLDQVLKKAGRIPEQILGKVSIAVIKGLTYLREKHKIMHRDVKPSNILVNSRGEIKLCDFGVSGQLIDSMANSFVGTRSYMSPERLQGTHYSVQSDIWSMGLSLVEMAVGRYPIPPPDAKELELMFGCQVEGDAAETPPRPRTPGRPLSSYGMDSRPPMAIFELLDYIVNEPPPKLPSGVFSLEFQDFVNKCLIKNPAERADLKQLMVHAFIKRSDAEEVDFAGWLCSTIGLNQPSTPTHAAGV
Chain of Insulin receptor (Homo sapiens) (P06213 28-758 limits assumed): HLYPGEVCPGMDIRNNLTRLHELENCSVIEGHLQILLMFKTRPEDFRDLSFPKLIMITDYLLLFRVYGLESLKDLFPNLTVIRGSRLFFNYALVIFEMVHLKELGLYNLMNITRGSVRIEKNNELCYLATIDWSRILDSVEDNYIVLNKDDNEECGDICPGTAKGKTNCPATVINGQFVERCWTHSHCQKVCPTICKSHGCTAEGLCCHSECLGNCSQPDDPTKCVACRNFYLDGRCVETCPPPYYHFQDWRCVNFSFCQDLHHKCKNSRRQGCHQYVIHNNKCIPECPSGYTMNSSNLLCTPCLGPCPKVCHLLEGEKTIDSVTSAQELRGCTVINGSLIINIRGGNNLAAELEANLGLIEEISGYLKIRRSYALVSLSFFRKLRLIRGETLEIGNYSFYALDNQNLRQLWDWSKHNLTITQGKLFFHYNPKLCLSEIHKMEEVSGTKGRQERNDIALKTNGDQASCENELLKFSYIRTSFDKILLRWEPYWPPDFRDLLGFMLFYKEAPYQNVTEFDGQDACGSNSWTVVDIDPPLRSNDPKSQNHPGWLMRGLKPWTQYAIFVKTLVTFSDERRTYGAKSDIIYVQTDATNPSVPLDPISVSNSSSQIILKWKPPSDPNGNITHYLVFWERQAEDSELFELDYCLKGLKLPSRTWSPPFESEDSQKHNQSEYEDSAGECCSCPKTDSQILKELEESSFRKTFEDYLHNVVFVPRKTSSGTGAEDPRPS
Chain of Insulin receptor (Homo sapiens) (P06213 763-1382 limits assumed): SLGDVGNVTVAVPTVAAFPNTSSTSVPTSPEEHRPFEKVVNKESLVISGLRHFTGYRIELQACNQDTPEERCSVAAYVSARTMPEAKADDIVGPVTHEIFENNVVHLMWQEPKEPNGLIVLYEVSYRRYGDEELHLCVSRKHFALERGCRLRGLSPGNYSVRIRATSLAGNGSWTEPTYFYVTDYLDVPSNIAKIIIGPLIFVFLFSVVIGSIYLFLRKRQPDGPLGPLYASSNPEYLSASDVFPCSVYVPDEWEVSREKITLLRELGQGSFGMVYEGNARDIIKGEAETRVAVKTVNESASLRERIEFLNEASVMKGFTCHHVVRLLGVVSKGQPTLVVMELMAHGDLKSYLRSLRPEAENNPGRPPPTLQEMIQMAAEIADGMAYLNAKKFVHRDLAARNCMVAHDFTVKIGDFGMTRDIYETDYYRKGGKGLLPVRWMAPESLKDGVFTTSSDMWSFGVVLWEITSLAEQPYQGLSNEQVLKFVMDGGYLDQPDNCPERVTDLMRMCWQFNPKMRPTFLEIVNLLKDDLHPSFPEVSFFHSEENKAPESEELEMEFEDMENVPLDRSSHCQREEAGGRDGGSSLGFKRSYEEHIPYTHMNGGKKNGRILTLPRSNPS
Chain of Tyrosine-protein kinase JAK1 (Homo sapiens) (P23458 whole entry): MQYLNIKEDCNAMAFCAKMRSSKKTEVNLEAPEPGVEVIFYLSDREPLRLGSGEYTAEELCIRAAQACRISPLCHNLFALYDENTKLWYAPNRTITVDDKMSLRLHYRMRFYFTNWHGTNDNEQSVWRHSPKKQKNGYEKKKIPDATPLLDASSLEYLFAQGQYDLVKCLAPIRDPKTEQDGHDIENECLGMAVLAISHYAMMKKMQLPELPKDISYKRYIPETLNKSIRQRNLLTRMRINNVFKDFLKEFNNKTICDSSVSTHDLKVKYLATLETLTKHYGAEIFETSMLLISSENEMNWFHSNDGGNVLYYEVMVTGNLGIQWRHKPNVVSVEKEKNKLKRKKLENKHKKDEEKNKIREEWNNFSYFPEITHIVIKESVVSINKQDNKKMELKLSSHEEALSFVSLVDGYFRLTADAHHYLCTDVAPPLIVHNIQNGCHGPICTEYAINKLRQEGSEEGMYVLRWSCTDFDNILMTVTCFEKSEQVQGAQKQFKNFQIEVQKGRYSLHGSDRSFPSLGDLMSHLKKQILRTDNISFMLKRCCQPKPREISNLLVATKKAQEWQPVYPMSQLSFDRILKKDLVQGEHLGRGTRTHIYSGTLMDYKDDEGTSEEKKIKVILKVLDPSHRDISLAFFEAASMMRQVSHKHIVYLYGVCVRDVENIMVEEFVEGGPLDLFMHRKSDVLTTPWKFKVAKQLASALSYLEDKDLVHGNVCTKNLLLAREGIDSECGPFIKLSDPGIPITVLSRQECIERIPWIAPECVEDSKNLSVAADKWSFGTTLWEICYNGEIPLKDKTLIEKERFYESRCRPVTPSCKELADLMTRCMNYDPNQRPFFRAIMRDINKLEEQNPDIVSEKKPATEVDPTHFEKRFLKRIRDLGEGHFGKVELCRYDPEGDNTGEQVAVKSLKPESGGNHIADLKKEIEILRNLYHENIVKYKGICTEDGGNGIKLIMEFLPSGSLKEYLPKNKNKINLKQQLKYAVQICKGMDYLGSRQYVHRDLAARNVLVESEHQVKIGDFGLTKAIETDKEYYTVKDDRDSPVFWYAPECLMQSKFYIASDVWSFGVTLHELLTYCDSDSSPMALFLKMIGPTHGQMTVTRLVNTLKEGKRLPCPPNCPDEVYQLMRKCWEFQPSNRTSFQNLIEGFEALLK
Chain of Tyrosine-protein kinase Fyn (Homo sapiens) (P06241 2-537 limits assumed): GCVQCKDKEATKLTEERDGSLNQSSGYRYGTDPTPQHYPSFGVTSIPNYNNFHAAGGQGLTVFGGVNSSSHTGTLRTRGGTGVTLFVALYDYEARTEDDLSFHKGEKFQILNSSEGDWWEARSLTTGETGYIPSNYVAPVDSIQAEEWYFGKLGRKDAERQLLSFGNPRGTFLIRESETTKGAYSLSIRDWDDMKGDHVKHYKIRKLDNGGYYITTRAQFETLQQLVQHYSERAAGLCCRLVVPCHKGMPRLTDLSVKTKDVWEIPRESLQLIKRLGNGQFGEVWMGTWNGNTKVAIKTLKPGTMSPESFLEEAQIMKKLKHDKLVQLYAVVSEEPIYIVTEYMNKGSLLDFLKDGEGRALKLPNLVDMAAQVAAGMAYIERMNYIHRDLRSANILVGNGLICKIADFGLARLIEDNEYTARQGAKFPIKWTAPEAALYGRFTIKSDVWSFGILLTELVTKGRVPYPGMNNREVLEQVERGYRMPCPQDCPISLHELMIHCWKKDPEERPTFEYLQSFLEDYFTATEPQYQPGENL

GI50 (PANC-1): 430 nM
inhibition (Focal adhesion kinase 1): 96.4%
inhibition [1]: 89.8%
inhibition [2]: 91.1%
GI50 (HeLa): 730 nM
inhibition [3]: 6.7%
inhibition [4]: 62.2%
pIC50 [5]: > 9.30
inhibition [6]: 88.2%
GI50 (MV4-11): 100 nM
inhibition [7]: 75.4%
inhibition [8]: 55.8%
inhibition [9]: 90.6%
inhibition [10]: 65.5%
inhibition [11]: 37.2%
inhibition [12]: 3.6%
GI50 (HepG2): 1400 nM
inhibition [14]: -2.5%
SMILES: CC(=O)N1CCN(c2ccc(Nc3ncc(C(F)(F)F)c(N4Cc5cccc(N(C)S(C)(=O)=O)c5C4)n3)cc2)CC1
GI50 (NOMO-1): 3.8 µM
inhibition [13]: 42.2%
